XiGFP reactiv = activators of X-chromosome reactivation in mouse fibroblasts. hit rate 0.055% among 360,000. XiGFP mouse fibroblasts, % GFP-positive cells imaging, 3 d; cells co-treated with 5-aza-dC sensitizer; scaled so ellipticine positive control = 100%. activation, % at 7.58 µM;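 active = mean normalized replicate activation at least 10% and every replicate at or above 10%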;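 also: 0% = median of on-plate neutral control wells and 100% = ellipticine 6 µM median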
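Schedule: 3 d treatment, 15 min room-temperature fixation; system: 68-5-11 XiGFP fibroblast line; buffer or medium: DMEM plus 5-aza-dC sensitizer; control set: ellipticine 6 µM positive control; compound: one concentration, pinned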
sPLA2-III inh = Blocks human group III sPLA2 activity; Q9NZ20; QFRET BODIPY PC-A2 liposome hydrolysis, fluorescence; inhibition, % at 12.2 µM; hit rate 0.56% among 370,000;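 active = inhibition above mean plus 3 SD of compounds lying within the high and low control bounds, cut at about 19% in these data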;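 also: 0% = median of test compound wells and 100% = no enzyme DMSO wells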
Target sequence (Q9NZ20 whole entry, looked up): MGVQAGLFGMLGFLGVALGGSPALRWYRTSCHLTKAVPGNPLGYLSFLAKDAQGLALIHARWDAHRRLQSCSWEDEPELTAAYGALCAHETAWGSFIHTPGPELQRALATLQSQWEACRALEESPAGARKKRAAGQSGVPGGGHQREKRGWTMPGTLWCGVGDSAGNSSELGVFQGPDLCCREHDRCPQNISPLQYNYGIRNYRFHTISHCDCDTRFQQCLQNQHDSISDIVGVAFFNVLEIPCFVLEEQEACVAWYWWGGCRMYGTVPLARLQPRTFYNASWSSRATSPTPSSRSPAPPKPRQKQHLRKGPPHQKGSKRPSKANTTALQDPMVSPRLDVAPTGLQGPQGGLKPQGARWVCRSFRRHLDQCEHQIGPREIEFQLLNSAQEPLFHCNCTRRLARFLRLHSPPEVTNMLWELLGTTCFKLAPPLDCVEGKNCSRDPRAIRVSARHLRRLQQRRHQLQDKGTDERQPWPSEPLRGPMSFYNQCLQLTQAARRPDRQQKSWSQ
NSD2 inh = inhibitors of human histone methyltransferase NSD2. O96028. NSD2 peptide methylation, AlphaScreen, 120 min. inhibition, % at 12.5 µM. hit rate 0.54% among 310,000. AID 743445; in the data active = inhibition above about 50%
SR-BI DiI inh = blocks mouse SR-BI lipid uptake from DiI-HDL; ldlA[mSR-BI] CHO cells, DiI-HDL uptake fluorescence, 3 h; inhibition, % at 12.5 µM; hit rate 0.96% among 320,000; AID 488896;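 active = mean replicate inhibition of at least 70% and a set share of replicates each scoring 70 or more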;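 also: 0% = median of neutral control wells and 100% = median of positive control wells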
SR-BI uptake up = SR-BI HDL lipid transfer activation | CHO ldlA[mSR-BI] cells, DiI-HDL uptake fluorescence, 3 h; 100 = double the neutral-control signal | activation, % at 12.5 µM | hit rate 0.096% among 320,000;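 active = mean replicate activation of at least 60% and every replicate at or above 60%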;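 also: 0% = median plate neutral-control signal and 100% = twice that signal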
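Test system: SR-BI-overexpressing, LDLR-lacking CHO cells; Medium: Ham's F12 with 0.5% BSA, HEPES 25 mM, pH 7.4; Schedule: 3 h, 37 °C; Technique: bottom-read fluorescence, 550/595 nm.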
ARNT-TACC3 inh = disrupts binding between human ARNT and TACC3; Q9Y6A5; hit rate 0.66% among 390,000; inhibition, % at 9.99 µM; AID 623870; AlphaScreen His-ARNT PAS-B/GST-TACC3 binding, luminescence; TACC3 fragment carries E629A point mutation;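 active = mean inhibition of replicates at least 50% and at least half of replicates each reaching 50%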;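 also: 0% = complete ARNT plus TACC3 wells and 100% = ARNT alone without TACC3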
Alpha artifact = AlphaScreen assay artifact in NSD2 counter-screen; hit rate 9.4% among 1,500; AC35, µM (series often up to 10 µM), for the others: at the top dose activity change, negative = signal loss; shares compounds with NSD2 inh; AlphaScreen artifact counterscreen, preloaded methylated H4 peptide; call rule not given here
An asterisk follows results filed as active; . = not tested or not shown. Sampled rows, rich in hits. Any-hit rate of the full collection: about 2%.

SMILES	XiGFP reactiv	sPLA2-III inh	NSD2 inh	SR-BI DiI inh	SR-BI uptake up	ARNT-TACC3 inh	Alpha artifact
COc1ccc(NC(=S)Nc2cccc3cnccc23)cc1	0	7	55*	-25	25	15*	4%
CCNC1CCC(Nc2ccnc3cc(Cl)ccc23)CC1 (configuration not stated)	0	6	89*	-8	8	2	-5%
CCOC(=O)C1=C(O)/C(=C/c2ccc(OCC(=O)O)c(OC)c2)SC1=Nc1ccc(OCC)cc1	0	-5	6	-6	6	-1	.
COc1cccc(NC(=O)Cc2csc(NC(=O)Nc3ccccc3OC)n2)c1	0	-25	-1	53	-53	4	.
Cc1[nH][nH]c(=O)c1C(c1c(C)[nH][nH]c1=O)c1cn(Cc2ccccc2Cl)c2ccccc12	0	-12	115*	17	-17	17	-22%
COc1ccc(C(=O)N/N=C/c2ccccc2OC(=O)c2ccccc2)cc1	0	-5	0	27	-27	0	.
Cc1ccc(N2C(=O)N3[C@H](c4ccc(Br)cc4)[C@@H]4C(=O)N(C(C)(C)C)C(=O)[C@@H]4[C@]3(C)C2=O)cc1	0	-28	.	-24	24	-2	.
CCN1CCC(CNCc2cn(-c3ccc(OC)cc3)nc2-c2ccccc2Cl)C1 (configuration not stated)	0	-1	75*	-23	23	15	-4%
CC(C)NC(=O)N(C)C[C@@H]1Oc2c(NC(=O)Nc3ccccc3)cccc2C(=O)N([C@H](C)CO)C[C@H]1C	0	-1	.	-19	19	0	.
CC=Cc1ccc2n(c1=O)C[C@@H]1[C@@H](CO)[C@H](C(=O)N(C)C)[C@H]2N1S(=O)(=O)c1ccccc1C (mixture of isomers)	0	.	.	.	.	.	.
CCN1CCN(Cc2nc(N)nc(Nc3ccc(C)c(C)c3)n2)CC1	.	2	95*	-22	22	10	4%
CN1c2ccccc2N(C)C1(C)c1ccccc1	0	-7	54*	-3	3	36	-17%
O=C(O)c1nnsc1-c1csnn1	0	11	-2	-12	12	-4	.
CCCCCCNc1c([N+](=O)[O-])cc(C)cc1[N+](=O)[O-]	.	2	53*	23	-23	3	9.9µM*
C[C@H](CO)N1C[C@H](C)[C@H](CN(C)C(=O)Nc2ccccc2)Oc2ccc(NC(=O)Nc3ccc(C(F)(F)F)cc3)cc2CC1=O	0	.	.	.	.	-1	.
COCCOC(=O)c1[nH]c2c(c1C)C(=O)CC(c1cc(OC)c(OC)c(OC)c1)C2 (configuration not stated)	0	-4	0	37	-37	-6	.
CCN(CC)S(=O)(=O)c1cccc(-c2nnc(SCCCC(=O)c3ccc(F)cc3)o2)c1	.	-9	127*	13	-13	-1	-1%
S=C(Nc1cccnc1)Nc1cccc2cnccc12	0	4	108*	8	-8	5	2%
N/C(=N\OC(=O)c1ccc(Cl)cc1)c1ccccn1	.	7	-1	6	-6	0	.
CC(C)NCC#CCOc1ccc(Cl)cc1	0	-4	53*	3	-3	3	-3%
Cc1cccc(C)c1NC(=O)COC(=O)CSc1nnc(N)s1	0	-4	-1	-29	29	-1	.
CCOC(=O)N1CCN(C(=S)NCCOC)CC1	.	2	69*	-15	15	-8	1%
O=[N+]([O-])c1ccc(O)c2cccnc12	0	0	-1	-8	8	18	.
Cc1nc([N+](=O)[O-])c(C(=O)OCc2ccccc2F)n1C	0	13	54*	-19	19	5	-3%
CCN(CC)c1ccc(/C=N/NC(=O)c2cc(C)nc3ccccc23)cc1	0	-4	3	37	-37	-4	.
Cc1noc(C)c1S(=O)(=O)Nc1ccc2c(c1)CC(=O)N([C@@H](C)CO)C[C@@H](C)[C@H](CN(C)C(=O)NC1CCCCC1)O2	0	.	.	.	.	-11	.

Screening results deposited in PubChem by several laboratories.
